Assay results taken from PubChem BioAssay AID540266 (Southern Research Specialized Biocontainment Screening …, 2011).
“And” between values parts separate entries of the source, which are not always exact repeats. Identical values can stand only once. The source made the active and inactive calls.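 Rule for the calls: active = any dose giving under 70% viability, per first replicate; inactive = the rest.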

Tested on: not listed separately
Test: viability of uninfected HEp-2 cells – cell-based, CellTiter-Glo luminescence, synthesized compounds, set 11, cytotoxicity control for RSV inhibitor project, dose response (AID 540266)
Details: HEp-2 cell viability, luminescence (CellTiter-Glo); at 200 µM (top of the series)
In short: (§1)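 System: HEp-2 human cell line, uninfected (no virus added) | Compound dosing: 8 doses, 1:2 steps, 0.5% DMSO | Times: 6 d compound exposure, 37 °C | Signal: CellTiter-Glo luminescence | Evaluation: % viability versus median cell controls, CC50 via 0–100-bounded 4-parameter fit | Replicates: Triplicate wells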
For `Cc1ccc(Cn2c(=O)n(Cc3ccc(C(=O)Nc4ccncc4)cc3)c(=O)c3ccccc32)cc1`, the viability was 84% (inactive).

Tested on: HEp-2 cell viability, luminescence (CellTiter-Glo)
Test: as above
Details: not given
In short: as §1
Compound `COCCCNC(=O)c1ccc(Cn2c(=O)c3ccccc3n(Cc3ccccc3F)c2=O)cc1` has a CC50 of 7.1 µM. `COCCCNC(=O)c1ccc(Cn2c(=O)c3ccccc3n(Cc3ccccc3Br)c2=O)cc1` gave a CC50 of 7.99 µM. With `Cc1ccc(Cn2c(=O)n(Cc3ccc(C(=O)NCCCOC(C)C)cc3)c(=O)c3ccccc32)cc1` the CC50 was 19.1 µM. `Cc1ccc(Cn2c(=O)n(Cc3ccc(C(=O)NC(C)(C)C)cc3)c(=O)c3ccccc32)cc1` gave a CC50 of 12.1 µM. For `COCCCNC(=O)c1ccc(Cn2c(=O)c3ccccc3n(Cc3ccc(C(F)(F)F)cc3)c2=O)cc1`, the CC50 was 79.2 µM. Work on `Cc1ccc(Cn2c(=O)n(Cc3ccc(C(=O)NCCCN(C)C)cc3)c(=O)c3ccccc32)cc1` yielded a CC50 of 15.1 µM. Work on `COCCCNC(=O)c1ccc(Cn2c(=O)c3ccccc3n(Cc3ccc([N+](=O)[O-])cc3)c2=O)cc1` yielded a CC50 of 113 µM. Compound `CCOCCCNC(=O)c1ccc(Cn2c(=O)c3ccccc3n(Cc3ccc(C)cc3)c2=O)cc1` has a CC50 of 8.5 µM. `COCCCNC(=O)c1ccc(Cn2c(=O)c3ccccc3n(Cc3ccc(Br)cc3)c2=O)cc1` showed a CC50 of 138 µM. For `Cc1ccc(C)c(NC(=O)[C@@H]2CCCN2S(=O)(=O)c2cccc3cccnc23)c1`, the CC50 was 34.7 µM and 32.9 µM. `COCCCNC(=O)c1ccc(Cn2c(=O)c3ccccc3n(Cc3cccc(Br)c3)c2=O)cc1` gave a CC50 of 3.32 µM. `COCCCNC(=O)c1ccc(Cn2c(=O)c3ccccc3n(Cc3ccc(C)c(C(F)(F)F)c3)c2=O)cc1` showed a CC50 of 71.3 µM. With `COCCCNC(=O)c1ccc(Cn2c(=O)c3ccccc3n(Cc3ccc(OC)cc3)c2=O)cc1` the CC50 was 149 µM. Compound `COCCCNC(=O)c1ccc(Cn2c(=O)c3ccccc3n(Cc3ccc(F)cc3)c2=O)cc1` has a CC50 of 7.09 µM.
